Test system: Fibroblast
Assay: Multiplex assay against human fibroblast
Format: toxicity, cell-based
In short: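 Phenotypes for tubulin, mitochondrial mass and membrane permeability are expressed as per cents of healthy-nucleus cells. Cells were stained live at seeding with Hoechst33342, BioTracker Green Microtubule Cytoskeleton Dye, MitoTracker Red and Annexin V Alexa Fluor 680, then imaged after compound addition on a CQ1 microscope at 37°C and 5% CO2. Machine-learning gating in CellPathfinder separated Hoechst high-intensity objects from normal cells, divided normal cells by nuclear state (healthy, pyknosed, fragmented) and divided pyknosed cells into mitotic or apoptotic.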

[1] = 12 h, 1 µM, compound concentration 1 uM, replicate 1
[2] = 12 h, 1 µM, compound concentration 1 uM, replicate 2
[3] = 12 h, 10 µM, compound concentration 10 uM, replicate 1
[4] = 12 h, 10 µM, compound concentration 10 uM, replicate 2
[5] = 24 h, 1 µM, compound concentration 1 uM, replicate 1
[6] = 24 h, 1 µM, compound concentration 1 uM, replicate 2
[7] = 24 h, 10 µM, compound concentration 10 uM, replicate 1
[8] = 24 h, 10 µM, compound concentration 10 uM, replicate 2
[9] = 48 h, 1 µM, compound concentration 1 uM, replicate 1
[10] = 48 h, 1 µM, compound concentration 1 uM, replicate 2
[11] = 48 h, 10 µM, compound concentration 10 uM, replicate 1
[12] = 48 h, 10 µM, compound concentration 10 uM, replicate 2

CN1CCC(C(=O)c2cccc(NC(=O)c3c(F)cc(F)cc3F)n2)CC1
Population Apoptotic (%) [1]: 28% | Population Fragmented Nuclei (%) [1]: 16% | Population Healthy Nuclei (%) [1]: 64% | Population Hoechst High Intensity Objects (%) [1]: 3% | Population Membrane Permeable-Phenotype (%) [1]: 1% | Population Mitochondria Different-Phenotype (%) [1]: 4% | Population Mitotic Cells (%) [1]: 71% | Population Normal (%) [1]: 96% | Population Pyknosed Nuclei (%) [1]: 18% | Population Tubulin-Different-Phenotype (%) [1]: 28% | Total Cell Count [1]: 153 | Population Apoptotic (%) [2]: 40% | Population Fragmented Nuclei (%) [2]: 28% | Population Healthy Nuclei (%) [2]: 53% | Population Hoechst High Intensity Objects (%) [2]: 2% | Population Membrane Permeable-Phenotype (%) [2]: 5% | Population Mitochondria Different-Phenotype (%) [2]: 10% | Population Mitotic Cells (%) [2]: 60% | Population Normal (%) [2]: 97% | Population Tubulin-Different-Phenotype (%) [2]: 43% | Total Cell Count [2]: 142 | Population Apoptotic (%) [3]: 32% | Population Fragmented Nuclei (%) [3]: 12% | Population Healthy Nuclei (%) [3]: 74% | Population Hoechst High Intensity Objects (%) [3]: 4% | Population Membrane Permeable-Phenotype (%) [3]: 1% | Population Mitochondria Different-Phenotype (%) [3]: 7% | Population Mitotic Cells (%) [3]: 67% | Population Normal (%) [3]: 95% | Population Pyknosed Nuclei (%) [3]: 13% | Population Tubulin-Different-Phenotype (%) [3]: 42% | Total Cell Count [3]: 266 | Population Apoptotic (%) [4]: 36% | Population Fragmented Nuclei (%) [4]: 23% | Population Healthy Nuclei (%) [4]: 54% | Population Membrane Permeable-Phenotype (%) [4]: 6% | Population Mitochondria Different-Phenotype (%) [4]: 6% | Population Mitotic Cells (%) [4]: 63% | Population Pyknosed Nuclei (%) [4]: 22% | Population Tubulin-Different-Phenotype (%) [4]: 63% | Total Cell Count [4]: 142 | Population Apoptotic (%) [5]: 45% | Population Fragmented Nuclei (%) [5]: 12% | Population Healthy Nuclei (%) [5]: 74% | Population Hoechst High Intensity Objects (%) [5]: 1% | Population Membrane Permeable-Phenotype (%) [5]: 0% | Population Mitochondria Different-Phenotype (%) [5]: 2% | Population Mitotic Cells (%) [5]: 55% | Population Normal (%) [5]: 98% | Population Pyknosed Nuclei (%) [5]: 12% | Population Tubulin-Different-Phenotype (%) [5]: 21% | Total Cell Count [5]: 156 | Population Apoptotic (%) [6]: 40% | Population Fragmented Nuclei (%) [6]: 34% | Population Healthy Nuclei (%) [6]: 43% | Population Membrane Permeable-Phenotype (%) [6]: 6% | Population Mitochondria Different-Phenotype (%) [6]: 10% | Population Mitotic Cells (%) [6]: 59% | Population Pyknosed Nuclei (%) [6]: 21% | Population Tubulin-Different-Phenotype (%) [6]: 45% | Total Cell Count [6]: 148 | Population Apoptotic (%) [7]: 54% | Population Fragmented Nuclei (%) [7]: 13% | Population Healthy Nuclei (%) [7]: 71% | Population Hoechst High Intensity Objects (%) [7]: 3% | Population Membrane Permeable-Phenotype (%) [7]: 0% | Population Mitochondria Different-Phenotype (%) [7]: 6% | Population Mitotic Cells (%) [7]: 45% | Population Normal (%) [7]: 96% | Population Pyknosed Nuclei (%) [7]: 14% | Population Tubulin-Different-Phenotype (%) [7]: 37% | Total Cell Count [7]: 258 | Population Apoptotic (%) [8]: 37% | Population Fragmented Nuclei (%) [8]: 30% | Population Healthy Nuclei (%) [8]: 50% | Population Hoechst High Intensity Objects (%) [8]: 2% | Population Membrane Permeable-Phenotype (%) [8]: 5% | Population Mitochondria Different-Phenotype (%) [8]: 8% | Population Mitotic Cells (%) [8]: 62% | Population Normal (%) [8]: 97% | Population Pyknosed Nuclei (%) [8]: 19% | Population Tubulin-Different-Phenotype (%) [8]: 65% | Total Cell Count [8]: 153 | Population Apoptotic (%) [9]: 71% | Population Fragmented Nuclei (%) [9]: 16% | Population Healthy Nuclei (%) [9]: 74% | Population Hoechst High Intensity Objects (%) [9]: 3% | Population Membrane Permeable-Phenotype (%) [9]: 0% | Population Mitochondria Different-Phenotype (%) [9]: 1% | Population Mitotic Cells (%) [9]: 28% | Population Normal (%) [9]: 96% | Population Pyknosed Nuclei (%) [9]: 8% | Population Tubulin-Different-Phenotype (%) [9]: 25% | Total Cell Count [9]: 164 | Population Apoptotic (%) [10]: 56% | Population Fragmented Nuclei (%) [10]: 42% | Population Healthy Nuclei (%) [10]: 46% | Population Hoechst High Intensity Objects (%) [10]: 2% | Population Membrane Permeable-Phenotype (%) [10]: 5% | Population Mitochondria Different-Phenotype (%) [10]: 5% | Population Mitotic Cells (%) [10]: 43% | Population Normal (%) [10]: 97% | Population Pyknosed Nuclei (%) [10]: 10% | Population Tubulin-Different-Phenotype (%) [10]: 67% | Total Cell Count [10]: 156 | Population Apoptotic (%) [11]: 71% | Population Fragmented Nuclei (%) [11]: 17% | Population Healthy Nuclei (%) [11]: 71% | Population Hoechst High Intensity Objects (%) [11]: 5% | Population Membrane Permeable-Phenotype (%) [11]: 0% | Population Mitochondria Different-Phenotype (%) [11]: 7% | Population Mitotic Cells (%) [11]: 28% | Population Normal (%) [11]: 94% | Population Pyknosed Nuclei (%) [11]: 10% | Population Tubulin-Different-Phenotype (%) [11]: 40% | Total Cell Count [11]: 272 | Population Apoptotic (%) [12]: 54% | Population Fragmented Nuclei (%) [12]: 36% | Population Healthy Nuclei (%) [12]: 55% | Population Hoechst High Intensity Objects (%) [12]: 3% | Population Membrane Permeable-Phenotype (%) [12]: 3% | Population Mitochondria Different-Phenotype (%) [12]: 3% | Population Mitotic Cells (%) [12]: 45% | Population Normal (%) [12]: 96% | Population Pyknosed Nuclei (%) [12]: 7% | Population Tubulin-Different-Phenotype (%) [12]: 69% | Total Cell Count [12]: 152

Cc1cc(=O)n(C)c2cc(N3C(=O)CC[C@H](NS(=O)(=O)CC(C)C)[C@H]3c3ccc(Cl)cc3)ccc12
Population Apoptotic (%) [1]: 31% | Population Fragmented Nuclei (%) [1]: 16% | Population Healthy Nuclei (%) [1]: 56% | Population Hoechst High Intensity Objects (%) [1]: 2% | Population Membrane Permeable-Phenotype (%) [1]: 0% | Population Mitochondria Different-Phenotype (%) [1]: 4% | Population Mitotic Cells (%) [1]: 68% | Population Normal (%) [1]: 97% | Population Pyknosed Nuclei (%) [1]: 26% | Population Tubulin-Different-Phenotype (%) [1]: 34% | Total Cell Count [1]: 135 | Population Apoptotic (%) [2]: 38% | Population Fragmented Nuclei (%) [2]: 20% | Population Healthy Nuclei (%) [2]: 38% | Population Hoechst High Intensity Objects (%) [2]: 10% | Population Membrane Permeable-Phenotype (%) [2]: 8% | Population Mitotic Cells (%) [2]: 62% | Population Normal (%) [2]: 89% | Population Pyknosed Nuclei (%) [2]: 40% | Population Tubulin-Different-Phenotype (%) [2]: 61% | Total Cell Count [2]: 137 | Population Apoptotic (%) [3]: 41% | Population Fragmented Nuclei (%) [3]: 11% | Population Healthy Nuclei (%) [3]: 40% | Population Hoechst High Intensity Objects (%) [3]: 3% | Population Membrane Permeable-Phenotype (%) [3]: 1% | Population Mitochondria Different-Phenotype (%) [3]: 8% | Population Mitotic Cells (%) [3]: 58% | Population Normal (%) [3]: 96% | Population Pyknosed Nuclei (%) [3]: 48% | Population Tubulin-Different-Phenotype (%) [3]: 86% | Total Cell Count [3]: 149 | Population Apoptotic (%) [4]: 18% | Population Fragmented Nuclei (%) [4]: 26% | Population Healthy Nuclei (%) [4]: 31% | Population Hoechst High Intensity Objects (%) [4]: 11% | Population Membrane Permeable-Phenotype (%) [4]: 8% | Population Mitotic Cells (%) [4]: 82% | Population Normal (%) [4]: 88% | Population Pyknosed Nuclei (%) [4]: 42% | Population Tubulin-Different-Phenotype (%) [4]: 94% | Total Cell Count [4]: 133 | Population Apoptotic (%) [5]: 34% | Population Fragmented Nuclei (%) [5]: 18% | Population Healthy Nuclei (%) [5]: 62% | Population Hoechst High Intensity Objects (%) [5]: 2% | Population Membrane Permeable-Phenotype (%) [5]: 1% | Population Mitochondria Different-Phenotype (%) [5]: 4% | Population Mitotic Cells (%) [5]: 65% | Population Normal (%) [5]: 97% | Population Pyknosed Nuclei (%) [5]: 18% | Population Tubulin-Different-Phenotype (%) [5]: 24% | Total Cell Count [5]: 140 | Population Apoptotic (%) [6]: 50% | Population Fragmented Nuclei (%) [6]: 26% | Population Healthy Nuclei (%) [6]: 44% | Population Hoechst High Intensity Objects (%) [6]: 10% | Population Membrane Permeable-Phenotype (%) [6]: 13% | Population Mitochondria Different-Phenotype (%) [6]: 5% | Population Mitotic Cells (%) [6]: 50% | Population Normal (%) [6]: 89% | Population Pyknosed Nuclei (%) [6]: 29% | Population Tubulin-Different-Phenotype (%) [6]: 70% | Total Cell Count [6]: 128 | Population Apoptotic (%) [7]: 43% | Population Fragmented Nuclei (%) [7]: 14% | Population Healthy Nuclei (%) [7]: 46% | Population Hoechst High Intensity Objects (%) [7]: 10% | Population Membrane Permeable-Phenotype (%) [7]: 0% | Population Mitochondria Different-Phenotype (%) [7]: 19% | Population Mitotic Cells (%) [7]: 56% | Population Normal (%) [7]: 90% | Population Pyknosed Nuclei (%) [7]: 39% | Population Tubulin-Different-Phenotype (%) [7]: 88% | Total Cell Count [7]: 150 | Population Apoptotic (%) [8]: 42% | Population Fragmented Nuclei (%) [8]: 28% | Population Healthy Nuclei (%) [8]: 26% | Population Hoechst High Intensity Objects (%) [8]: 8% | Population Membrane Permeable-Phenotype (%) [8]: 17% | Population Mitochondria Different-Phenotype (%) [8]: 8% | Population Mitotic Cells (%) [8]: 57% | Population Normal (%) [8]: 91% | Population Pyknosed Nuclei (%) [8]: 45% | Population Tubulin-Different-Phenotype (%) [8]: 85% | Total Cell Count [8]: 143 | Population Apoptotic (%) [9]: 48% | Population Fragmented Nuclei (%) [9]: 27% | Population Healthy Nuclei (%) [9]: 54% | Population Hoechst High Intensity Objects (%) [9]: 2% | Population Membrane Permeable-Phenotype (%) [9]: 1% | Population Mitochondria Different-Phenotype (%) [9]: 2% | Population Mitotic Cells (%) [9]: 52% | Population Normal (%) [9]: 97% | Population Pyknosed Nuclei (%) [9]: 18% | Population Tubulin-Different-Phenotype (%) [9]: 27% | Total Cell Count [9]: 141 | Population Apoptotic (%) [10]: 46% | Population Fragmented Nuclei (%) [10]: 35% | Population Hoechst High Intensity Objects (%) [10]: 7% | Population Membrane Permeable-Phenotype (%) [10]: 8% | Population Mitochondria Different-Phenotype (%) [10]: 8% | Population Mitotic Cells (%) [10]: 53% | Population Normal (%) [10]: 92% | Population Pyknosed Nuclei (%) [10]: 9% | Population Tubulin-Different-Phenotype (%) [10]: 73% | Total Cell Count [10]: 142 | Population Apoptotic (%) [11]: 61% | Population Fragmented Nuclei (%) [11]: 23% | Population Healthy Nuclei (%) [11]: 38% | Population Hoechst High Intensity Objects (%) [11]: 15% | Population Membrane Permeable-Phenotype (%) [11]: 0% | Population Mitochondria Different-Phenotype (%) [11]: 24% | Population Mitotic Cells (%) [11]: 38% | Population Normal (%) [11]: 84% | Population Pyknosed Nuclei (%) [11]: 37% | Population Tubulin-Different-Phenotype (%) [11]: 92% | Total Cell Count [11]: 153 | Population Apoptotic (%) [12]: 54% | Population Fragmented Nuclei (%) [12]: 34% | Population Healthy Nuclei (%) [12]: 37% | Population Hoechst High Intensity Objects (%) [12]: 10% | Population Membrane Permeable-Phenotype (%) [12]: 25% | Population Mitochondria Different-Phenotype (%) [12]: 8% | Population Mitotic Cells (%) [12]: 45% | Population Normal (%) [12]: 89% | Population Pyknosed Nuclei (%) [12]: 27% | Population Tubulin-Different-Phenotype (%) [12]: 87% | Total Cell Count [12]: 141

From ChEMBL document CHEMBL5058577, “EUbOPEN Chemogenomics Library 2 (Multiplex)” (2022)
